# A selection: hits, their analogues and other compounds. The true share with any hit is near 3.8%.
# KCNQ1 block – blocks the human KCNQ1 potassium channel; B-score at 10 µM; 1.3% of 310,000 active; CHO-K1 KCNQ1, FluxOR thallium flux fluorescence; hits give high values; AID 2642; P51787;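 active = compounds whose thallium flux B-score, printed positive for inhibition, exceeds three library SD while starting fluorescence stays within three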;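 also: channel opened by potassium depolarization with thallium stimulus after 20 min compound exposure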
# Kir21 inh – inhibitors of mouse Kir2.1 inward-rectifier potassium channel. 0.85% of 310,000 active. HEK293-Kir2.1, FluxOR thallium flux fluorescence; hits give low values. P35561. B-score at 10 µM. AID 1672;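 active = fluorescence ratio B-score at or below minus 3 SD of library scores, with starting-brightness B-score within 2 SD, cut at about -4.2 in these data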;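 also: channel flux triggered by added potassium and thallium sulfate stimulus; B-score of peak minus minimum fluorescence over baseline after thallium stimulus; more negative B-score means stronger Kir2.1 block with less thallium influx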
# KCNK9 inh – blocks the human KCNK9 two-pore domain potassium channel. Q9NPC2. HEK293 KCNK9, FluxOR thallium flux fluorescence; hits give low values. B-score at 10 µM. 1.2% of 310,000 active;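 active = ratio B-score over 3 SD below the library mean, with starting fluorescence within 5 SD of its mean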;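 also: negative B-score means less thallium flux so channel inhibition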
# Target sequence (Q9NPC2 whole entry, looked up, the tested form may be a part): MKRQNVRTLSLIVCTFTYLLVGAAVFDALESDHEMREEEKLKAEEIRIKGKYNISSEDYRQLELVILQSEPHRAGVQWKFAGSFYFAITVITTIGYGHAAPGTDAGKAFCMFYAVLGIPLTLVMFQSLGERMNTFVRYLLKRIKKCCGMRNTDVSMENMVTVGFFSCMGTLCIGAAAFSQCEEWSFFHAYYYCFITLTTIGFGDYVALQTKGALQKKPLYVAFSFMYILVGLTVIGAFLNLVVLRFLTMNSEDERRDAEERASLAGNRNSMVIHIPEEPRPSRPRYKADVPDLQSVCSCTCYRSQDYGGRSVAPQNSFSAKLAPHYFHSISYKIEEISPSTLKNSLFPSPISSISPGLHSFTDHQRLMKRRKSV
# KCNQ1 pot – potentiates or activates the human KCNQ1 potassium channel | CHO-K1 KCNQ1, thallium flux FluxOR fluorescence; hits give high values | B-score at 10 µM | 0.35% of 310,000 active | AID 2648;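 active = fluorescence ratio B-score, a plate-corrected score, at least three library SD, with initial intensity B-score within 5 SD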
#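 Doses: Single concentration per compound, DMSO matched to controls | Test system: KCNQ1-transfected CHO-K1 cells | Timing: 90 min dye loading and 20 min compound exposure, both at room temperature | Measured by: Kinetic FluxOR thallium fluorescence, 10-s 1-Hz baseline, 110-s post-stimulus read | Medium: Assay buffer with matched DMSO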
# KCNK3 inh – human KCNK3 channel inhibition, primary screen; CHO-KCNK3 thallium flux, FluxOR fluorescence; hits give low values; B-score at 10 µM; 0.84% of 340,000 active; O14649; AID 602410;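 active = B-score under library mean minus 4 SD, starting fluorescence ratio at most library mean plus 5 SD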;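 also: more negative B-score means stronger inhibition of thallium flux through KCNK3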
# hERG rescue – shields human hERG channel from block by proarrhythmic agents; Q12809; CHO-hERG, FluxOR thallium flux, dofetilide IC70 present; activation (rescue from dofetilide block), less the hit threshold, % at 10 µM; 0.51% of 310,000 active; AID 1511;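 active = activation above the mean of controls blocked by dofetilide plus 5 SD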;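 also: thallium influx through hERG after potassium depolarization seen as dye fluorescence rise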
# KCNK9 inh conf – human KCNK9 inhibitor confirmation; 43% of 4,900 active; shares compounds with KCNK9 inh; inhibition, % at 10 µM; AID 492992; HEK293 KCNK9 cells, FluxOR thallium flux fluorescence;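 active = thallium signal inhibited by more than 5 SD of the compound-free buffer control wells, on both duplicate plates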;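 also: 0% = assay buffer control wells without compound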
# Kir2-1 spec – selectivity of KCNK9 modulators against mouse Kir2.1 | shares compounds with KCNK9 inh | Kir2.1 cells, FluxOR thallium flux fluorescence | inhibition, % at 10 µM | 4% of 4,900 active | AID 492993;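 active = thallium signal drop more than 5 SD beyond the mean of the no-compound control wells, seen in both duplicate plates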;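 also: signal is fluorescence rise after thallium addition divided by baseline fluorescence; plate controls were assay buffer only for no effect and full block by chlorpromazine control for full effect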
# HEK293 Tl ctr – second counter-screen for KCNK9 modulators: effect in non-induced cells | inhibition, % at 10 µM | 40% of 4,900 active | non-induced KCNK9-HEK293, FluxOR thallium flux | shares compounds with KCNK9 inh | AID 492997;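 active = thallium signal drop beyond 5 SD of the untreated control mean, on both duplicate plates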;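 also: plate controls were buffer only IC0 wells for no effect and SID17386958 at its maximal inhibitory level for full effect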
# * = called active by the depositor; i = inactive; . = no result shown.
SMILES,KCNQ1 block,Kir21 inh,KCNK9 inh,KCNQ1 pot,KCNK3 inh,hERG rescue,KCNK9 inh conf,Kir2-1 spec,HEK293 Tl ctr
CC(C)(C)C(=O)Cn1nnc(-c2ccc(C(F)(F)F)cc2)n1,i,1.6,i,i,i,-7,.,.,.
CCOC(=O)c1cc(-c2ccc(OC)cc2F)nc2c1c(C)nn2CCC#N,6*,2,-11*,i,i,-8,54%*,i,34%*
Cc1ccc2[nH]c(C)c(/C=C/c3cc[n+](C)cc3)c2c1,i,-12,-8.1*,i,i,-30,76%*,56%*,75%*
Cc1nn2c(NCc3ccccn3)c3c(nc2c1-c1ccccc1)CCC3,i,-0.09,i,i,i,-19,.,.,.
CCNC(=S)NNC(=O)c1cc(-c2cccnc2)nc2ccccc12,i,1.6,i,i,i,-10,.,.,.
Cc1cc(C(=O)Cn2nc(C(=O)O)c3ccccc3c2=O)c(C)n1-c1ccc(OC(F)F)cc1,i,-0.67,i,i,i,-5,i,i,i
CCOC(=O)COc1nc(-c2ccc(C)cc2)cc(-c2ccco2)c1C#N,i,2.1,i,i,i,-7,.,.,.
O=C(CSc1nc(=O)n(CCN2CCOCC2)c2c1CCC2)Nc1ccc(OC(F)(F)F)cc1,i,-1.9,i,i,i,-12,.,.,.
CC(C)CN(CCOc1cccc(N2C(=O)C3=C(CCCC3)C2=O)c1)CC(C)C,i,0.31,i,i,i,-9,i,i,i
COc1ccc(N(CCCN2C(=O)c3cccc4cccc(c34)C2=O)C(=O)c2cccnc2)cc1,i,-0.2,i,i,i,-8,i,i,i
c1ccc(-c2csc3ncnc(N4CCc5ccccc5C4)c23)cc1,i,-8.5*,-11*,i,i,-13,55%*,i,38%*
Cc1nc(N(C)Cc2ccccc2)c2nnn(Cc3ccccc3)c2n1,i,0.96,i,i,i,-14,i,i,i
CCOC(=O)C1=C(C)OC(N)=C(C#N)C1c1ccccc1 (stereo not given),i,-1.3,i,i,i,-18,.,.,.
COCc1ccc(C(=O)N2CCCC(Nc3ccc(C(C)C)cc3)C2)s1 (stereo not given),i,-0.93,i,i,i,-6,i,i,i
CCCN(Cc1nc2cc(Cl)ccc2c(=O)[nH]1)C(=O)c1ccc(S(=O)(=O)N2CCCC2)cc1,.,.,.,.,i,.,.,.,.
COCCn1c(SCC(=O)c2ccccc2)nc2ccccc2c1=O,i,1.5,i,i,i,-6,.,.,.
Cc1ccc(S(=O)(=O)N2CCCCC2)cc1C(=O)N(CCc1ccccc1)Cc1ccccc1,i,1.4,-16*,i,i,-14,79%*,i,43%*
O=c1oc(-c2ccc(Br)cc2)nc2ccccc12,i,1.7,i,i,i,-8,.,.,.
Fc1ccc(-c2nnc(Cc3ccc(Cl)cc3)o2)cc1,i,1.4,i,i,i,-9,.,.,.
CCNC(=O)C(=O)Nc1ccc2c(c1)N(S(=O)(=O)c1cccs1)CCC2,i,0.52,i,i,i,-15,.,.,.
CC(Oc1ccc(Cl)cc1Cl)C(=O)Nc1ccncc1 (stereo not given),i,1.5,i,i,i,-11,.,.,.
O=C(CN1CCN(c2ccccc2)CC1)Nc1c(C(=O)C2CC2)oc2ccccc12,i,0.41,-11*,i,i,-5,32%*,i,i
c1ccc(COc2cccc(CN3CCN(c4ccccn4)CC3)c2)cc1,i,0,-9.1*,i,i,-20,35%*,i,27%*
COC(=O)c1ccc(NC(=S)NC2CCCCC2)cc1,i,-0.08,i,i,i,-21,.,.,.
CCc1cccc(C)c1N(C(=O)Cn1c(COC)nc2ccccc21)C(C)COC (stereo not given),i,2.7,-10*,i,i,-10,40%*,i,25%*
SMILES,KCNQ1 block,Kir21 inh,KCNK9 inh,KCNQ1 pot,KCNK3 inh,hERG rescue,KCNK9 inh conf,Kir2-1 spec,HEK293 Tl ctr
CCOC(=O)Cn1c(=NC(=O)CSC(C)=O)sc2ccccc21,i,-0.93,-8.2*,i,i,-12,48%*,i,40%*
COc1cccc(Nc2nc(-c3ccc4c(c3)OCCO4)cs2)c1,i,-0.06,i,i,i,-8,i,i,i
COc1ccccc1CC(=O)Nc1ccc(C(=O)N2CCCCC2)cc1,i,1.7,i,i,i,-5,.,.,.
Cc1ccn2c(/C=N/OCc3cccc(F)c3)c(-c3ccc(Cl)cc3)nc2c1,i,-0.67,-8.4*,i,i,-16,i,i,33%*
Cc1ccccc1-c1ocnc1C(=O)Nc1ccccc1NC(=O)c1ccccn1,i,-1.4,-8.7*,i,i,-13,38%*,i,i
O=C(NNC(=S)Nc1cccc(C(F)(F)F)c1)c1ccc(Cl)cc1Cl,8*,-0.61,i,i,i,-7,i,i,i
CCN(CC)c1nc2c(c(=O)[nH]c(=O)n2C)n1CCOc1ccccc1,i,-0.8,i,i,i,-10,.,.,.
COc1ccc(NC(=O)COC(=O)CNC(=O)c2cccs2)cc1Cl,.,.,.,.,i,.,.,.,.
COc1ccc(-c2noc(C3CCCN(S(=O)(=O)c4cccc(Cl)c4)C3)n2)cc1OC (stereo not given),i,1.5,-8.1*,i,i,-12,i,i,26%*
COc1cc(/C=N/NC(=O)c2ccc(CSc3nncn3C)cc2)cc(OC)c1O,i,2,i,i,i,-3,.,.,.
Cc1sc(-c2cccnc2)nc1OC(=O)C1CC1,i,2,i,i,i,-7,.,.,.
Cc1cccc(CSC(=N)N)c1,i,-1.1,i,i,i,-11,.,.,.
C=C(C)C1CCC(C)=C1COC(=O)Nc1ccccc1 (stereo not given),i,-0.46,i,i,i,-7,i,i,i
COc1ccc(OC)c(Nc2nc(-c3sc(NC(=O)CC(C)C)nc3C)cs2)c1,i,0.64,-16*,i,i,-8,40%*,i,32%*

# Compound activity deposited in PubChem BioAssay by Johns Hopkins Ion Channel Center.
